Rows were chosen to be rich in hits. Some 2.4% of all compounds tested hit in one or more screens of this group.
S1P4 antag: S1P4 receptor antagonists, primary screen, cell-based. Sphingosine 1-phosphate receptor 4 (Homo sapiens), O95977. inhibition, % at 4.98 µM. S1P4-expressing cells, antagonist mode, reporter read-out. 220,000 compounds, 0.26% hits; in the data active means inhibition above about 29%
Target sequence (O95977 whole entry, looked up): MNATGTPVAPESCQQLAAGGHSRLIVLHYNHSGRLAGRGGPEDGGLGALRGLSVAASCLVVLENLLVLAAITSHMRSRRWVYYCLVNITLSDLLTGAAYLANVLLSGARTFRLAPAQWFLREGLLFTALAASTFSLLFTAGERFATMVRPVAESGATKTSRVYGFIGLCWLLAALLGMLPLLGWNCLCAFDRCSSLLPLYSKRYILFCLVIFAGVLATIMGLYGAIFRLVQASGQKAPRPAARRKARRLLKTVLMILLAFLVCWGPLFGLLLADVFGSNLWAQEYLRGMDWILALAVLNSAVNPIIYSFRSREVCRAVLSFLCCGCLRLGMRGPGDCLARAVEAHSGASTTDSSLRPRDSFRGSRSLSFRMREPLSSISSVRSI
NPY Y2 blocker: NPY-Y2 receptor antagonists, primary screen, cell-based; Neuropeptide Y receptor type 2 (Homo sapiens), P49146; NPY-Y2 expressing cells, antagonist mode; inhibition, % at 2.7 µM; 140,000 compounds, 0.99% hits
NPY-Y1 PAM-ag: NPY-Y1 receptor potentiators or agonists, primary screen, cell-based. Neuropeptide Y receptor type 1 (Homo sapiens), P25929. NPY-Y1 expressing cells, potentiator/agonist activation. activation, % at 3.6 µM. 220,000 compounds, 0.37% hits; in the data active means activation above about 33%, passing the limit was not always enough;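 further: cells stimulated with NPY at EC10 then isoproterenol at EC100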
S1P4 ag: S1P4 receptor agonists, primary screen, cell-based; S1P4-expressing cell line, agonist reporter assay; 220,000 compounds, 0.35% hits; activation, % at 4.98 µM; Sphingosine 1-phosphate receptor 4 (Homo sapiens), O95977; in the data active means activation above about 11%
NPY2 pot ag: NPY-Y2 potentiators or agonists, primary screen, cell-based; activation, % at 3.6 µM; AID 1359, 2008; Neuropeptide Y receptor type 2 (Homo sapiens), P49146; 220,000 compounds, 0.45% hits; cells expressing NPY-Y2, potentiator/agonist read-out; in the data active means activation above about 27%;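 further: cells stimulated with NPY near EC25 plus isoproterenol at EC100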
NPY Y1 blocker: NPY-Y1 receptor antagonists, primary screen, cell-based | 200,000 compounds, 1% hits | Neuropeptide Y receptor type 1 (Homo sapiens), P25929 | inhibition, % at 3.6 µM | HEK293-CNG Y1 cells, membrane potential fluorescence; NPY at EC95, then isoproterenol;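 active means inhibition above the campaign mean inhibition of all tested compounds plus 3 SD, cut at about 20% in these data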
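Assay system: HEK293 Y1/CNG channel cell line; Doses: single compound dose of 3.6 µM, 0.4% DMSO; Timing: dye 3 h, compound 60 min room temperature, stimulation 45 min; Technique: Membrane-potential fluorescent dye readout; Measure: % inhibition of NPY effect.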
NPY1 antag conf: NPY-Y1 receptor antagonists, retest of hits, confirmation, HEK293-CNG cells, membrane potential fluorescence, triplicate. shares compounds with NPY Y1 blocker. cAMP; NPY challenge against isoproterenol-raised cAMP. inhibition, % at 3.6 µM. 1,200 compounds, 21% hits. AID 1254, 2008; in the data active means inhibition above about 20%
NPY-Y2 antag ct: NPY-Y2 receptor antagonists, selectivity check, confirmation, counter-screen for NPY-Y1 antagonist project, HEK293-CNG cells, membrane potential fluorescence, triplicate; shares compounds with NPY Y1 blocker; antagonism; cells given NPY, then isoproterenol; inhibition, % at 3.6 µM; 1,200 compounds, 28% hits
Each line names hits and unclear results; the compound was inactive in the other large screens (follow-up assays come after a bar, where shown). Unless noted, no stated cut-off is given here; in the data, active means inhibition above about 17%; inactive means the rest.

COc1nc(N)c(S(=O)(=O)c2ccccc2)cc1C#N	none
N=c1n(Cc2ccc(Cl)cc2)c2ccccc2n1CC(O)COc1ccccc1 (configuration not stated)	NPY Y1 blocker 41 (no result: NPY Y2 blocker) | NPY1 antag conf 26 | NPY-Y2 antag ct 22
CC1CCCN(CCOCCOc2ccc(Cl)cc2Br)C1 (configuration not stated)	none
CN(C)CCCNS(=O)(=O)c1cc(Cl)ccc1Cl	none
Cn1cnnc1SCCOc1ccc(Cl)cc1	none (no result: NPY Y2 blocker)
Cc1csc(N2CCc3ccccc32)n1	none
O=C(NC1CCCC1)C(c1cccnc1)N(CCc1ccccc1)C(=O)c1ccco1 (configuration not stated)	none (no result: NPY Y2 blocker)
Nn1c(SC/C=C/c2ccccc2)nnc1-c1cccnc1	none
CCN(CC)S(=O)(=O)c1ccc2[nH]cc(C(=O)NCCN3CCCCCC3)c(=O)c2c1	NPY Y1 blocker 21 | NPY1 antag conf inactive | NPY-Y2 antag ct inactive
O=C(CN1CCCCC1)Nc1nnc(-c2ccc([N+](=O)[O-])cc2)s1	none
COc1cccc(N2CCN(C(=S)Nc3cc(C)cc(C)c3)CC2)c1	none (no result: NPY Y2 blocker)
CC(C)c1ccc(O)c(N)c1	none
CCCSc1nc2cc(OC)c(OC)cc2c(=N)n1CCCN1CCOCC1	NPY Y1 blocker 71 (no result: NPY Y2 blocker) | NPY1 antag conf 22 | NPY-Y2 antag ct 32
CC(C)OC(=O)CSc1nc2ccccc2s1	none
CCOc1cc(/C=N/n2nnnc2N)ccc1OCc1c(C)no[n+]1[O-]	NPY Y1 blocker 21 | NPY1 antag conf inactive | NPY-Y2 antag ct inactive
COc1ccc(C(=O)NC(=S)Nc2ccc(CN3CCCCC3)cc2)cc1Cl	NPY Y1 blocker 28 (no result: NPY Y2 blocker) | NPY1 antag conf inactive | NPY-Y2 antag ct 23
FC(F)(F)COc1nc(OCC(F)(F)F)nc(N2CCN(c3ccccc3)CC2)n1	NPY Y1 blocker 28 | NPY1 antag conf inactive | NPY-Y2 antag ct inactive
O=C(NC(NNc1ccc([N+](=O)[O-])cc1)(C(F)(F)F)C(F)(F)F)c1ccccc1Cl	none
CCN(CC)c1ccc2c(c1)OC(N)=C(C#N)C2c1cccnc1 (configuration not stated)	NPY Y1 blocker 27 | NPY1 antag conf inactive | NPY-Y2 antag ct inactive
CCOC(=O)Nc1nc(-c2ccccc2)c(C(=O)c2ccccc2)s1	NPY Y1 blocker 36 | NPY1 antag conf inactive | NPY-Y2 antag ct 21
Cc1noc(NS(=O)(=O)c2ccc(NC(=O)c3ccc(OC(C)C)cc3)cc2)c1C	NPY Y1 blocker 54 (no result: NPY Y2 blocker) | NPY1 antag conf inactive | NPY-Y2 antag ct inactive
Cc1cc(C(=O)N/N=C(\CCC(=O)O)c2cccs2)c2ccccc2n1	NPY Y1 blocker 35 (no result: NPY Y2 blocker) | NPY1 antag conf inactive | NPY-Y2 antag ct inactive
CCN(CC)C(=O)c1cc2c(=O)n3ccccc3nc2s1	none
O=c1c2c(-c3ccccc3)csc2nc2c3ccccc3c(NCCN3CCOCC3)nn12	NPY Y1 blocker 32 (no result: NPY Y2 blocker) | NPY1 antag conf 27 | NPY-Y2 antag ct 40
CCc1cc(C(=O)OC)c(NC(=O)c2cc(Br)cs2)s1	none
Cc1c(C(=O)N2CCOCC2)[nH]c2c1C(=O)CC(c1ccccc1Cl)C2 (configuration not stated)	NPY Y1 blocker 24 | NPY1 antag conf inactive | NPY-Y2 antag ct 18
COc1ccc(-n2c(SCC(=O)NNC(=O)c3ccc(C)cc3)nnc2-c2ccncc2)cc1	none
COc1cccc(CNC(=O)C(c2ccc(Cl)cc2)C(C)C)c1 (configuration not stated)	NPY Y1 blocker 21 | NPY1 antag conf inactive | NPY-Y2 antag ct inactive
CC1=CCC2C(=O)N(c3ccc(Br)cc3C)C(=O)C2C1 (configuration not stated)	none
Cc1ccc(C(=O)NC(=S)Nc2ccc(CN3CCCCC3)cc2)c(C)c1	NPY Y1 blocker 24 (no result: NPY Y2 blocker) | NPY1 antag conf inactive | NPY-Y2 antag ct 27
Cn1cnnc1SCC(=O)c1cc2ccccc2o1	NPY Y1 blocker 63 (no result: NPY Y2 blocker) | NPY1 antag conf inactive | NPY-Y2 antag ct inactive
O=C(CCCN1C(=O)c2cccc3cccc(c23)C1=O)N1CCc2ccccc2C1	NPY Y1 blocker 23 | NPY1 antag conf inactive | NPY-Y2 antag ct inactive
COC(=O)c1ccc(C(=O)NC(=S)Nc2nc3c(s2)CCCC3)cc1	none
CCN(CC)CCn1c(=N)n(CC(O)COc2cccc(C)c2)c2ccccc21 (configuration not stated)	NPY Y1 blocker 55 (no result: NPY Y2 blocker) | NPY1 antag conf 44 | NPY-Y2 antag ct 41
Cc1cc(C)c(S(=O)(=O)Nc2ccc3c4c(cccc24)CC3)c(C)c1	NPY Y1 blocker 23 | NPY1 antag conf inactive | NPY-Y2 antag ct 37
CCCCCCCn1c2c(c(=N)c3ccccc31)CCC2	NPY Y1 blocker 66 (no result: NPY Y2 blocker) | NPY1 antag conf 60 | NPY-Y2 antag ct 62
O=C(OCc1nnc(-c2ccccc2)o1)c1ccco1	none
O=C(COc1nc2ccccc2nc1N1CCOCC1)Nc1cccc(S(=O)(=O)N2CCCCC2)c1	none
O=S(=O)(Nc1ccc(-c2csc(-c3ccccc3)n2)cc1)c1ccc(F)cc1	none
CCOc1ccc(N2CSC(=S)N(c3ccc(OCC)cc3)C2)cc1	none (no result: NPY Y2 blocker, NPY Y1 blocker)
CCc1cccc(CC)c1NC(=O)C(NS(=O)(=O)c1cccs1)c1ccccc1 (configuration not stated)	NPY Y1 blocker 23 | NPY1 antag conf 23 | NPY-Y2 antag ct inactive
COc1ccc(/C=N/NC(=O)C2CCN(c3ncc(C(F)(F)F)cc3Cl)CC2)cc1	none
CCC(OC(=O)C1=Cc2ccccc2OC1)C(=O)NC1CCCC1 (configuration not stated)	none
Cc1ccc(CSc2nc3ccccc3c(=O)n2Cc2ccco2)cc1	NPY Y1 blocker 28 | NPY1 antag conf inactive | NPY-Y2 antag ct inactive
COc1ccc2c(c1)C(C)=CC(C)(C)N2S(=O)(=O)c1ccc(Br)cc1	NPY Y1 blocker 55 (no result: NPY Y2 blocker) | NPY1 antag conf 27 | NPY-Y2 antag ct 22
O=S(=O)(NCC(c1cccnc1)N1CCN(c2ccc(F)cc2)CC1)c1cccs1 (configuration not stated)	none
